Assay outcomes: PubChem, Johns Hopkins Ion Channel Center
KCNQ1 act = potentiates or activates the human KCNQ1 potassium channel; 310,000 compounds, 0.35% hits; CHO-K1 KCNQ1, thallium flux FluxOR fluorescence; stronger effect = higher value; P51787; B-score at 10 µM; AID 2648;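 active means fluorescence ratio B-score, a plate-corrected score, at least three library SD, with initial intensity B-score within 5 SD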
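Assay system: CHO-K1 cells stably expressing KCNQ1; Medium: assay buffer with matched DMSO; Also added: K+/Tl+ depolarizing stimulus; Dosing: single dose; Timing: dye 90 min, compound 20 min, room temperature; Measured by: kinetic FluxOR thallium fluorescence, 10-s 1-Hz baseline, 110-s post-stimulus read; Read-out: peak-minus-minimum fluorescence over initial fluorescence, negative-control normalized, B-scored.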
Kir21 block = blocks the mouse Kir2.1 inward-rectifier potassium channel. AID 1672. HEK293-Kir2.1, FluxOR thallium flux fluorescence; stronger effect = lower value. B-score at 10 µM. 310,000 compounds, 0.85% hits. P35561;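 active means fluorescence ratio B-score at or below minus 3 SD of library scores, with starting-brightness B-score within 2 SD, cut at about -4.2 in these data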;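 further: channel flux triggered by added potassium and thallium sulfate stimulus; B-score of peak minus minimum fluorescence over baseline after thallium stimulus; more negative B-score means stronger Kir2.1 block with less thallium influx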
KCNK9 block = blocks the human KCNK9 two-pore domain potassium channel. Q9NPC2. HEK293 KCNK9, FluxOR thallium flux fluorescence; stronger effect = lower value. B-score at 10 µM. 310,000 compounds, 1.2% hits. AID 488922;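 active means ratio B-score over 3 SD below the library mean, with starting fluorescence within 5 SD of its mean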;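 further: negative B-score means less thallium flux so channel inhibition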
Target sequence (Q9NPC2 whole entry, looked up, the tested form may be a part): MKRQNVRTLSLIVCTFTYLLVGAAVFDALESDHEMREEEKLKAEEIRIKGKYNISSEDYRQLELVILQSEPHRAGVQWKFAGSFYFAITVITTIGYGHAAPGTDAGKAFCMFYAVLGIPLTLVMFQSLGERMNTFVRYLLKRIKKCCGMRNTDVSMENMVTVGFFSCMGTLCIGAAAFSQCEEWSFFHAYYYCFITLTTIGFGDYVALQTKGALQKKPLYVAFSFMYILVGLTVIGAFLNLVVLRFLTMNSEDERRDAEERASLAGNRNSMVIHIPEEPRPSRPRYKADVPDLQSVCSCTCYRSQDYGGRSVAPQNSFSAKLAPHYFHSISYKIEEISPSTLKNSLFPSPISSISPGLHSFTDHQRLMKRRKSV
hERG protect = hERG (human) protection from proarrhythmic block. Q12809. CHO-hERG, FluxOR thallium flux, dofetilide IC70 present. activation (rescue from dofetilide block), less the hit threshold, % at 10 µM. 310,000 compounds, 0.51% hits. AID 1511;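 active means activation above the mean of controls blocked by dofetilide plus 5 SD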;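 further: thallium influx through hERG after potassium depolarization seen as dye fluorescence rise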
KCNQ1 inh = inhibitors of human KCNQ1 potassium channel | B-score at 10 µM | CHO-K1 KCNQ1, FluxOR thallium flux fluorescence; stronger effect = higher value | 310,000 compounds, 1.3% hits;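 active means compounds whose thallium flux B-score, printed positive for inhibition, exceeds three library SD while starting fluorescence stays within three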;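 further: channel opened by potassium depolarization with thallium stimulus after 20 min compound exposure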
KCNK3 block = human KCNK3 channel inhibition, primary screen. O14649. AID 602410. B-score at 10 µM. 340,000 compounds, 0.84% hits. CHO-KCNK3 thallium flux, FluxOR fluorescence; stronger effect = lower value;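 active means B-score under library mean minus 4 SD, starting fluorescence ratio at most library mean plus 5 SD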;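 further: more negative B-score means stronger inhibition of thallium flux through KCNK3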
Target sequence (O14649 whole entry, looked up): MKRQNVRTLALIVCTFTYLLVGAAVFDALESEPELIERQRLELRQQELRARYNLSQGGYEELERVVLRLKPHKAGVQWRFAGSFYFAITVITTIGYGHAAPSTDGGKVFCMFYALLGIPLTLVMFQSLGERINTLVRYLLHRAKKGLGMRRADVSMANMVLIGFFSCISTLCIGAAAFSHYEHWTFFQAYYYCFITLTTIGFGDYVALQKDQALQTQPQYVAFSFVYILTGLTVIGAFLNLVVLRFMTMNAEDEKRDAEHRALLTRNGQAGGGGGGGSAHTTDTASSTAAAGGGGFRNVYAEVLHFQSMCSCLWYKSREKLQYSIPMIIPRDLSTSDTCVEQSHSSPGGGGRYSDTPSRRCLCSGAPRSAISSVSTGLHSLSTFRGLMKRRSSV
KCNK9 block conf = human KCNK9 inhibitor confirmation. shares compounds with KCNK9 block. HEK293 KCNK9 cells, FluxOR thallium flux fluorescence. inhibition, % at 10 µM. 4,900 compounds, 43% hits. AID 492992;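 active means thallium signal inhibited by more than 5 SD of the compound-free buffer control wells, on both duplicate plates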
Kir21 sel = selectivity of KCNK9 modulators against mouse Kir2.1; shares compounds with KCNK9 block; Kir2.1 cells, FluxOR thallium flux fluorescence; inhibition, % at 10 µM; 4,900 compounds, 4% hits;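 active means thallium signal drop more than 5 SD beyond the mean of the no-compound control wells, seen in both duplicate plates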;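 further: signal is fluorescence rise after thallium addition divided by baseline fluorescence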
HEK293 Tl ctr = second counter-screen for KCNK9 modulators: effect in non-induced cells; non-induced KCNK9-HEK293, FluxOR thallium flux; inhibition, % at 10 µM; 4,900 compounds, 40% hits; shares compounds with KCNK9 block;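 active means thallium signal drop beyond 5 SD of the untreated control mean, on both duplicate plates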
Of the large screens only hits and unclear results are named; the others gave an inactive call (follow-up assays come after a bar, where shown). Sampled rows, rich in hits. Any-hit rate of the full collection: about 3.7%.

Cc1ccc(Nc2nc(Cl)nc(NC(C)(C)C)n2)cc1	none
O=c1c2c(ncn2C2CCCC2)n(Cc2ccccc2)c(=O)n1CCOc1ccc(Br)cc1	none | KCNK9 block conf inactive | Kir21 sel inactive | HEK293 Tl ctr inactive
CCn1c(=O)c2cc(C(=O)N(C)c3ccc(OC)cc3OC)sc2c2ccccc21	none
COc1cc(NS(=O)(=O)c2ccc(NC(C)=O)cc2)nc(OC)n1	none
COc1ccc2c(c1)/C(=N/OC(=O)c1cccs1)CCC2	KCNK9 block -12 | KCNK9 block conf inactive | Kir21 sel inactive | HEK293 Tl ctr inactive
CC(C)(C)OC(=O)C[C@@H]1C/C=C\C[C@H](CC(=O)N(CCO)Cc2ccccc2)C(=O)N[C@H](C(C)(C)C)COC1=O	none (no result: KCNQ1 act, Kir21 block, KCNK9 block, hERG protect, KCNQ1 inh)
CCCCn1c(SCC(N)=O)nc2c(sc3ccccc32)c1=O	none
CCOC(=O)c1c(C)oc2ccc(NS(=O)(=O)c3ccc4c5c(cccc35)C(=O)N4)cc12	KCNK9 block -10 | KCNK9 block conf 36.5% | Kir21 sel inactive | HEK293 Tl ctr inactive
OCC1(Cc2cccc(Cl)c2)CCCN(Cc2sc(N3CCCC3)nc2Cl)C1 (stereo not drawn)	none | KCNK9 block conf inactive | Kir21 sel inactive | HEK293 Tl ctr inactive
O=[N+]([O-])c1ccccc1Nc1c2ccccc2nc2ccccc12	none
CSc1ccc(C(=O)C2CCCN(C(=O)c3nonc3C)C2)cc1 (stereo not drawn)	none | KCNK9 block conf inactive | Kir21 sel inactive | HEK293 Tl ctr inactive
CCOc1cc(/C=N/Nc2cccc(C(=O)O)c2)ccc1OC(=O)c1ccccc1	none | KCNK9 block conf inactive | Kir21 sel inactive | HEK293 Tl ctr inactive
COc1cccc(CN2CCN(C(=O)c3cc(-c4ccccn4)nc4ccc(Cl)cc34)CC2)c1	none | KCNK9 block conf inactive | Kir21 sel inactive | HEK293 Tl ctr inactive
CC(=O)c1cnc2nc(SCc3cccc(C)c3)nn2c1C	none
O=C1CN(c2nc(-c3ccccc3)c3cc(Cl)ccc3n2)c2ccccc2N1	none
O=C(CNCc1cccs1)Nc1ccc(OC(F)(F)F)cc1	none
Cc1ccc2c(c1)N(C(=O)CCC(=O)N1CCN(c3ccccn3)CC1)CC(C)O2 (stereo not drawn)	none
Cc1ccc(NC2CCCN(C(=O)c3cn4cccc(C)c4n3)C2)cc1C (stereo not drawn)	none | KCNK9 block conf inactive | Kir21 sel inactive | HEK293 Tl ctr inactive
Cc1ccc(CNC(=O)C2CCCN(S(=O)(=O)N3CC(C)CC(C)C3)C2)cc1 (stereo not drawn)	none | KCNK9 block conf inactive | Kir21 sel inactive | HEK293 Tl ctr inactive
Cc1nc(NCC(c2ccccc2)N(C)C)c2c(C)c(C)sc2n1 (stereo not drawn)	none | KCNK9 block conf inactive | Kir21 sel inactive | HEK293 Tl ctr inactive
O=C(NC(=S)N1CCCC1)c1ccccc1F	none (no result: KCNQ1 act, Kir21 block, KCNK9 block, hERG protect, KCNQ1 inh)
Cc1ccc(OCc2nc(-c3ccccc3)no2)c(C)c1	none | KCNK9 block conf inactive | Kir21 sel inactive | HEK293 Tl ctr 40%
Cc1cc(C)cc(NC(=O)CN2CCCN(S(=O)(=O)c3ccc(Br)s3)CC2)c1	KCNK9 block -16, KCNK3 block -10 | KCNK9 block conf 70% | Kir21 sel inactive | HEK293 Tl ctr 46%
Cc1cccc(C(=O)NN2C(=O)C3C(c4ccccc4)C=CC(c4ccccc4)C3C2=O)c1 (stereo not drawn)	KCNK9 block -13 | KCNK9 block conf 41% | Kir21 sel inactive | HEK293 Tl ctr inactive
O=C(COc1ccc(Cl)cc1Cl)NCCCCc1ccccc1	none | KCNK9 block conf inactive | Kir21 sel inactive | HEK293 Tl ctr 24.5%
Cc1ccc([C@H]2C(C(=O)O)=CC[C@@H](c3ccc(Cl)c(Cl)c3)N2S(=O)(=O)c2ccc(C)cc2)cc1	none (no result: KCNQ1 act, Kir21 block, KCNK9 block, hERG protect, KCNQ1 inh)
Cc1sc(NC(=O)c2ccco2)c(CN2CCN(c3ccccn3)CC2)c1C	KCNK9 block -12, KCNK3 block -9.8 | KCNK9 block conf 48% | Kir21 sel inactive | HEK293 Tl ctr 30%
COc1ccc(CN(CC(=O)NCc2ccco2)C(=O)CNS(=O)(=O)c2ccc(C)cc2)cc1	none
COc1ccc(NC(=S)N2CCC(NC(=O)c3ccco3)CC2)cc1	none
Cc1[nH]c2ccccc2c1/C=N/NC(N)=S	none
O=C(CSc1ccc2ccccc2n1)c1ccc2c(c1)OCO2	KCNK9 block -8.31 | KCNK9 block conf 39.0% | Kir21 sel inactive | HEK293 Tl ctr 36.5%
CCOc1cc(CNC(C)(C)CO)cc(Br)c1OCc1ccc(Cl)cc1Cl	Kir21 block -9.4, KCNK9 block -8.7 | KCNK9 block conf 55% | Kir21 sel 53% | HEK293 Tl ctr 34%
CCCn1c(C2CCCN2c2nc(C)cs2)nc2cc(Cl)c(Cl)cc21 (stereo not drawn)	KCNK9 block -9.5 | KCNK9 block conf inactive | Kir21 sel inactive | HEK293 Tl ctr 34%
CCN(CC)c1nc(C)nc2c1cnn2CCc1ccccc1	none | KCNK9 block conf inactive | Kir21 sel inactive | HEK293 Tl ctr inactive
Cc1nn(-c2ccccc2)c2c1c(C)c(CCC(=O)N1CCOCC1)c(=O)n2C	none | KCNK9 block conf inactive | Kir21 sel inactive | HEK293 Tl ctr inactive
Fc1cccc(Cl)c1CSc1ccc(-c2cccnc2)nn1	KCNK9 block -11 | KCNK9 block conf 33% | Kir21 sel inactive | HEK293 Tl ctr inactive
O=C(/C=C/c1ccccc1Cl)N(Cc1ccc(Cl)cc1)C1CCS(=O)(=O)C1 (stereo not drawn)	KCNK9 block -8.2 | KCNK9 block conf 55.0% | Kir21 sel inactive | HEK293 Tl ctr 35.5%
COc1ccccc1C(=O)NCc1n[nH]c(=S)n1Cc1ccccc1	none
Cc1ccc(CN(C)C(=O)c2cccc(S(=O)(=O)N3CCN(Cc4ccccc4)CC3)c2)o1	none | KCNK9 block conf inactive | Kir21 sel inactive | HEK293 Tl ctr 28%
Cc1ccc(SCCN2CCN(CCc3ccccc3)CCC2=O)cc1	none | KCNK9 block conf inactive | Kir21 sel inactive | HEK293 Tl ctr inactive
CCCN1C(=O)/C(=C/c2ccco2)SC1=Nc1ccc(OC)cc1	none
Cc1cccc(OCCNc2cc(N3CCN(C)CC3)ccc2[N+](=O)[O-])c1	none
Cc1ccc(N=c2oc3cc(O)ccc3cc2C(N)=O)cc1	none
O=C(c1ccc(Br)cc1)N(Cc1nc2ccccc2c(=O)[nH]1)C1CCCC1	none
Cc1c(CNC(=O)c2c([N+](=O)[O-])cnn2C)cnn1C	none
